In ChEMBL document CHEMBL4251626, “4β-amidotriazole linked podophyllotoxin congeners: DNA topoisomerase-IIα inhibition and potential anticancer agents for prostate cancer” (Eur J Med Chem, 2018):
Active and inactive are the calls of the source. The rule behind the calls is not given here.

What was measured:
DU-145 [1] = test: Induction of apoptosis in human DU145 cells assessed as live cells at 0.5 uM after 24 hrs by Annexin V-FITC/propidium iodide staining based flow cytometry (reference value: 96.3%); assay type: functional
DU-145 [2] = test: Cell cycle arrest in human DU145 cells assessed as accumulation at G2/M phase at 0.5 uM after 24 hrs by propidium iodide staining based flow cytometry relative to control; assay type: functional
In short: (§1)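 DU-145 cells (2x10^5/well) serum-starved 24 h to synchronize, then treated in complete medium for 24 h. Harvested and fixed in 70% ethanol at -20 °C for 30 min. RNase A (0.1 mg/mL, 37 °C, 30 min), then propidium iodide (50 µg/mL, 30 min on ice, dark). DNA content measured by flow cytometry.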

DU-145 [3] = test: Induction of apoptosis in human DU145 cells assessed as nuclear fragmentation at 0.5 to 1 uM after 24 hrs by Hoechst staining based fluorescence microscopic method; assay type: functional, cell-based
In short: (§2)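 DU-145 cells (1x10^5/well) incubated overnight, then treated 24 h. After three PBS washes, stained with Hoechst (1 µg/ml) for 20 min at 37 °C and washed. Imaged by fluorescence microscopy; random fields counted for chromatin condensation and nuclear fragmentation.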

DU-145 [4] = test: Induction of apoptosis in human DU145 cells assessed as early apoptotic cells at 1 uM after 24 hrs by Annexin V-FITC/propidium iodide staining based flow cytometry (reference value: 0.56%); assay type: functional
DU-145 [5] = test: Antiproliferative activity against human DU145 cells after 48 hrs by MTT assay; assay type: functional, cell-based; settings: DU-145, 48 h
In short: (§3)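 Cells in DMEM/10% FBS pre-incubated 24 h at 37 °C, then compound-treated 48 h (10 mM DMSO stock diluted in medium). MTT (10 µL of 5 mg/mL) added for 4 h; formazan dissolved in DMSO, absorbance read at 570 nm. IC50 = 50% inhibitory concentration, mean of three individual experiments.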

[6] = molecular target: DNA topoisomerase 2-alpha (Homo sapiens) (UniProt P11388); test: Poison activity at recombinant human topoisomerase-2 alpha assessed as linear DNA formation using pHOT1 kDNA as substrate at 100 uM after 10 mins by agarose gel electrophoresis method
In short: (§4)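 Five units human recombinant topo II, 10 min at 37 °C. Stopped with loading-dye stop buffer; products resolved on 1% agarose gel in TAE (catenated, decatenated, linear DNA).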

DU-145 [7] = test: Induction of apoptosis in human DU145 cells assessed as necrotic cells at 1 uM after 24 hrs by Annexin V-FITC/propidium iodide staining based flow cytometry (reference value: 1.65%); assay type: functional
DU-145 [8] = test: Induction of ROS production in human DU145 cells at 0.5 to 1 uM after 24 hrs by DCFDA staining based fluorescence microscopic method; assay type: functional, cell-based
In short: (§5)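 DU-145 cells (2x10^5/well) plated overnight, then treated 24 h at indicated concentrations. Medium replaced with DCFDA (10 µM) for 30 min at room temperature in the dark. After PBS washes, fluorescence was imaged by microscopy and reported as mean fluorescence intensity.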

DU-145 [9] = test: Induction of apoptosis in human DU145 cells assessed as necrotic cells at 0.5 uM after 24 hrs by Annexin V-FITC/propidium iodide staining based flow cytometry (reference value: 1.65%); assay type: functional
DU-145 [10] = test: Induction of apoptosis in human DU145 cells assessed as early apoptotic cells at 0.5 uM after 24 hrs by Annexin V-FITC/propidium iodide staining based flow cytometry (reference value: 0.56%); assay type: functional
DU-145 [11] = test: Induction of apoptosis in human DU145 cells assessed as cell shrinkage at 0.5 to 1 uM after 24 hrs by phase contrast microscopic method; assay type: functional, cell-based
In short: (§6)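 DU-145 cells (2x10^5/well) plated overnight; medium replaced with fresh medium containing compound at indicated concentrations for 24 h. Cell morphology examined and photographed by phase-contrast microscopy.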

NIH3T3 = test: Antiproliferative activity against mouse NIH/3T3 cells after 48 hrs by MTT assay; assay type: cell-based; settings: NIH3T3, 48 h; in short: as §3
DU-145 [12] = test: Antimigratory activity against human DU145 cells at 0.5 to 1 uM after 24 to 48 hrs by phase contrast microscopic based scratch assay; assay type: functional, cell-based
In short: (§7)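 DU-145 cells seeded at 2x10^5/well and grown to confluence; wound made with a sterile 200 µL tip, debris washed off with PBS. Fresh medium with compound at the indicated concentrations added. Migration followed by phase-contrast microscopy with images at 0, 24 and 48 h.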

DU-145 [13] = test: Induction of apoptosis in human DU145 cells assessed as live cells at 1 uM after 24 hrs by Annexin V-FITC/propidium iodide staining based flow cytometry (reference value: 96.3%); assay type: functional
DU-145 [14] = test: Induction of apoptosis in human DU145 cells assessed as nuclear condensation at 0.5 to 1 uM after 24 hrs by Hoechst staining based fluorescence microscopic method; assay type: functional, cell-based; in short: as §2
HeLa = test: Antiproliferative activity against human HeLa cells after 48 hrs by MTT assay; assay type: functional, cell-based; in short: as §3
DU-145 [15] = test: Induction of apoptosis in human DU145 cells assessed as late apoptotic cells at 1 uM after 24 hrs by Annexin V-FITC/propidium iodide staining based flow cytometry (reference value: 1.49%); assay type: functional
DU-145 [16] = test: Induction of apoptosis in human DU145 cells assessed as late apoptotic cells at 0.5 uM after 24 hrs by Annexin V-FITC/propidium iodide staining based flow cytometry (reference value: 1.49%); assay type: functional
DU-145 [17] = test: Induction of apoptosis in human DU145 cells assessed as cell detachment from substratum at 0.5 to 1 uM after 24 hrs by phase contrast microscopic method; assay type: functional, cell-based; in short: as §6
MCF7 = test: Antiproliferative activity against human MCF7 cells after 48 hrs by MTT assay; assay type: functional, cell-based; settings: MCF7, 48 h; in short: as §3
HepG2 = test: Antiproliferative activity against human HepG2 cells after 48 hrs by MTT assay; assay type: functional, cell-based; settings: HepG2, 48 h; in short: as §3
DU-145 [18] = test: Cell cycle arrest in human DU145 cells assessed as accumulation at G2/M phase at 1 uM after 24 hrs by propidium iodide staining based flow cytometry relative to control; assay type: functional; in short: as §1
A549 = test: Antiproliferative activity against human A549 cells after 48 hrs by MTT assay; assay type: functional, cell-based; settings: A549, 48 h; in short: as §3
DU-145 [19] = test: Induction of mitochondrial membrane potential loss in human DU145 cells […] at 0.5 to 1 uM after 24 hrs by JC1 staining based flow cytometry; assay type: functional, cell-based
In short: (§8)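 Cells (2x10^5/well) treated 24 h, trypsinized and pelleted (400 g, 5 min). Incubated with freshly made JC-1 working solution for 15 min at 37 °C, washed twice in assay buffer. Analysed by flow cytometry as percentage of J-aggregate versus J-monomer cells.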

HT-29 = test: Antiproliferative activity against human HT-29 cells after 48 hrs by MTT assay; assay type: functional, cell-based; settings: HT-29, 48 h; in short: as §3
DU-145 [20] = test: Induction of apoptosis in human DU145 cells after 24 hrs by Annexin V-FITC/propidium iodide staining based flow cytometry; assay type: functional, cell-based
DU-145 [21] = test: Induction of ROS production in human DU145 cells after 24 hrs by DCFDA staining based fluorescence microscopic method; assay type: functional, cell-based; in short: as §5
[22] = molecular target: DNA topoisomerase 2-alpha (Homo sapiens) (UniProt P11388); test: Inhibition of recombinant human topoisomerase-2 alpha assessed as reduction in decatenation of pHOT1 kDNA at 100 uM after 10 mins by agarose gel electrophoresis method; in short: as §4
DU-145 [23] = test: Cell cycle arrest in human DU145 cells assessed as accumulation at G2/M phase at 2 uM after 24 hrs by propidium iodide staining based flow cytometry relative to control; assay type: functional; in short: as §1
DU-145 [24] = test: Induction of mitochondrial membrane potential loss in human DU145 cells […] at 2 uM after 24 hrs by JC1 staining based flow cytometry; assay type: functional, cell-based; in short: as §8
DU-145 [25] = test: Antimigratory activity against human DU145 cells at 2 uM after 24 to 48 hrs by phase contrast microscopic based scratch assay; assay type: functional, cell-based; in short: as §7
DU-145 [26] = test: Induction of ROS production in human DU145 cells at 2 uM after 24 hrs by DCFDA staining based fluorescence microscopic method; assay type: functional, cell-based; in short: as §5
DU-145 [27] = test: Induction of apoptosis in human DU145 cells assessed as necrotic cells at 2 uM after 24 hrs by Annexin V-FITC/propidium iodide staining based flow cytometry (reference value: 1.65%); assay type: functional
DU-145 [28] = test: Induction of apoptosis in human DU145 cells assessed as early apoptotic cells at 2 uM after 24 hrs by Annexin V-FITC/propidium iodide staining based flow cytometry (reference value: 0.56%); assay type: functional
DU-145 [29] = test: Induction of apoptosis in human DU145 cells assessed as nuclear fragmentation at 2 uM after 24 hrs by Hoechst staining based fluorescence microscopic method; assay type: functional, cell-based; in short: as §2
DU-145 [30] = test: Induction of apoptosis in human DU145 cells assessed as morphological changes at 2 uM after 24 hrs by phase contrast microscopic method; assay type: functional, cell-based; in short: as §6
DU-145 [31] = test: Induction of apoptosis in human DU145 cells assessed as late apoptotic cells at 2 uM after 24 hrs by Annexin V-FITC/propidium iodide staining based flow cytometry (reference value: 1.49%); assay type: functional
DU-145 [32] = test: Induction of apoptosis in human DU145 cells assessed as nuclear condensation at 2 uM after 24 hrs by Hoechst staining based fluorescence microscopic method; assay type: functional, cell-based; in short: as §2
DU-145 [33] = test: Induction of apoptosis in human DU145 cells assessed as live cells at 2 uM after 24 hrs by Annexin V-FITC/propidium iodide staining based flow cytometry (reference value: 96.3%); assay type: functional

Sequence of DNA topoisomerase 2-alpha (Homo sapiens) (P11388 whole entry): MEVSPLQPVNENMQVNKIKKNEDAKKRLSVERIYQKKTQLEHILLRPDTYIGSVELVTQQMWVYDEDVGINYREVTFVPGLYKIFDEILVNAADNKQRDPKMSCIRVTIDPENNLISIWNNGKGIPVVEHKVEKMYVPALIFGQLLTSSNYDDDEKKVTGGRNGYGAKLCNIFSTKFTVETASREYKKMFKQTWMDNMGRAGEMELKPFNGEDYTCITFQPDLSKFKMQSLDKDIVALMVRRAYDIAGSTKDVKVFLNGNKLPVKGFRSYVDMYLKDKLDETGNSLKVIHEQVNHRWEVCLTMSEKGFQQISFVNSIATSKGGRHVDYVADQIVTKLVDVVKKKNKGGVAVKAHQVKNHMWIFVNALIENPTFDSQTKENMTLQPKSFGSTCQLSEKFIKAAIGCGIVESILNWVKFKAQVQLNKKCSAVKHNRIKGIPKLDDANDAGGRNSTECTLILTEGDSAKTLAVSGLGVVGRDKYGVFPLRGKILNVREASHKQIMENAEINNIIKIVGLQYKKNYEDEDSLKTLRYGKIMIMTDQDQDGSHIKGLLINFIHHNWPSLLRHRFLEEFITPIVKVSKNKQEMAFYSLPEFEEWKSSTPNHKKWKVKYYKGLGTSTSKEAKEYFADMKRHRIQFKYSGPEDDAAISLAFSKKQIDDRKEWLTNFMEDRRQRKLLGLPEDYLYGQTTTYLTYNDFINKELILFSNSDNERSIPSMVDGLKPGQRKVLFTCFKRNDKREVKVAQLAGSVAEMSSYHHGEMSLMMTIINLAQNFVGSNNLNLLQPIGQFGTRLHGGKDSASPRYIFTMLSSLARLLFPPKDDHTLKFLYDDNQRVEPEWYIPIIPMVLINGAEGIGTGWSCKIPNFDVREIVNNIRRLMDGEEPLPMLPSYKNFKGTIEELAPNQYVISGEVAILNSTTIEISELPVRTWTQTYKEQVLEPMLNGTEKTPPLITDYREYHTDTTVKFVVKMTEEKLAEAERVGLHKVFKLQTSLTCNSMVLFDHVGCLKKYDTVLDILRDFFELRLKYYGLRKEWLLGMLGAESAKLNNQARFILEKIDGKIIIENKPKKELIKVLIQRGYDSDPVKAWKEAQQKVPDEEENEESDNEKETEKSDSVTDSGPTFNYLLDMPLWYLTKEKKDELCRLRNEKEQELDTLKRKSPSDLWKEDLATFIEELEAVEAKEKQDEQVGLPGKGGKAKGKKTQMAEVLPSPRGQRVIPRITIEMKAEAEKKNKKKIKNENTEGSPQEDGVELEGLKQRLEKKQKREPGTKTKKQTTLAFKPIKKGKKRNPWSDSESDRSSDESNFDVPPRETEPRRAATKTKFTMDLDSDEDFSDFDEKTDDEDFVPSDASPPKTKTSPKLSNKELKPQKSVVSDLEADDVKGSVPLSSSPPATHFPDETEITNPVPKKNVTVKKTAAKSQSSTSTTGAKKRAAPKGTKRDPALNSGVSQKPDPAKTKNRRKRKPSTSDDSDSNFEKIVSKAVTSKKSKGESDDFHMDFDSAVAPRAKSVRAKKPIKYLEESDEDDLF

Row | Structure (SMILES) | Activity (DU-145 [1]) [%] | Activity (DU-145 [2]) [%] | Activity (DU-145 [3]) | Activity (DU-145 [4]) [%] | IC50 (DU-145 [5]) [nM] | Activity [6] | Activity (DU-145 [7]) [%] | Activity (DU-145 [9]) [%] | Activity (DU-145 [10]) [%] | Activity (DU-145 [11]) | IC50 (NIH3T3) [nM] | Activity (DU-145 [12]) | Activity (DU-145 [13]) [%] | Activity (DU-145 [14]) | IC50 (HeLa) [nM] | Activity (DU-145 [15]) [%] | IC50 (MCF7) [nM] | IC50 (HepG2) [nM] | IC50 (A549) [nM] | IC50 (HT-29) [nM] | further results
1 | COc1cc([C@@H]2c3cc4c(cc3C(NC(=O)c3cn(-c5ccc(Cl)cc5)nn3)[C@H]3COC(=O)[C@H]23)OCO4)cc(OC)c1OC (single isomer, unassigned) | 93.72 | 31.94 | Active | 4.35 | 700 | Active | 0.16 | 0.41 | 3.94 | Active | 89000 | inactive | 93.69 | Active | 780 | 1.8 | 970 | 780 | 1200 | 4110 | Activity (DU-145 [8]): Active; Activity (DU-145 [16]): 1.93%; Activity (DU-145 [17]): Active; Activity (DU-145 [18]): 35.61%; Activity (DU-145 [19]): inactive
2 | COc1cc([C@@H]2c3cc4c(cc3C(NC(=O)c3cn(-c5ccc(C(F)(F)F)cc5)nn3)[C@H]3COC(=O)[C@H]23)OCO4)cc(OC)c1OC (single isomer, unassigned) | 89.65 | 52.42 | Active | 17.65 | 890 |  | 0.05 | 0.74 | 7.01 | Active | 83800 | Active | 79.84 | Active | 1210 | 2.46 | 1350 | 1210 | 1960 | 4400 | Activity (DU-145 [20]): Dose-dependent effect; Activity (DU-145 [21]): Dose-dependent effect; inhibition [22]: Active; Activity (DU-145 [16]): 2.6%; Activity (DU-145 [17]): Active; Activity (DU-145 [18]): 56.16%; Activity (DU-145 [19]): Active
3 | COc1ccc(-n2cc(C(=O)NC3c4cc5c(cc4[C@@H](c4cc(OC)c(OC)c(OC)c4)[C@H]4C(=O)OC[C@H]34)OCO5)nn2)cc1 (single isomer, unassigned) | 91.01 | 56.71 | Active | 7 | 990 | Active | 0.99 | 0.4 | 6.76 | Active | 62900 | Active | 88.89 | Active | 6490 | 3.12 | 1110 | 2790 | 1610 | 11400 | Activity (DU-145 [20]): Dose-dependent effect; Activity (DU-145 [21]): Dose-dependent effect; Activity (DU-145 [16]): 1.83%; Activity (DU-145 [17]): Active; Activity (DU-145 [18]): 64.3%; Activity (DU-145 [19]): Active
4 | COc1cc([C@@H]2c3cc4c(cc3[C@@H](O[C@@H]3O[C@@H]5CO[C@@H](C)O[C@H]5[C@H](O)[C@H]3O)[C@H]3COC(=O)[C@H]23)OCO4)cc(OC)c1O [ETOPOSIDE] |  |  |  |  | 2350 | Active |  |  |  |  |  |  |  |  | 2710 |  | 1620 | 2840 | 1970 | 1870 | Activity (DU-145 [23]): 71.53%; Activity (DU-145 [24]): Active; Activity (DU-145 [25]): Active; Activity (DU-145 [26]): Active; Activity (DU-145 [27]): 0.53%; Activity (DU-145 [28]): 4.52%; Activity (DU-145 [29]): Active; Activity (DU-145 [30]): Active; Activity (DU-145 [31]): 3.86%; Activity (DU-145 [32]): Active; Activity (DU-145 [33]): 91.09%
